≈ marks a conversion by molar mass, not a printed value.
Assays:
Trypanosoma cruzi [1] = experiment: Antitrypanosomal activity against Trypanosoma cruzi Tulahuen 2 at 25 uM; assay type: functional
Method in brief: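 Tulahuen 2 epimastigotes (8 × 10⁶ cells/mL, 28 °C, BHI-tryptose with 5% FBS) were exposed to a single drug concentration, with final DMSO ≤0.4% and a vehicle control. Percent growth inhibition = {1 − [(Ap − A0p)/(Ac − A0c)]} × 100, using A600 of drug and control cultures at day 0 and day 5.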

Candida tropicalis = experiment: Antifungal activity against Candida tropicalis C 131 2000 after 48 hrs; assay type: functional; details: Candida tropicalis, C 131 2000, 48 h; for MIC: read-out: MIC
Method in brief: (§1)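 CLSI M27-A2 broth microdilution in RPMI 1640 buffered to pH 7.0 with MOPS. Inoculum is 10³ CFU/mL from Sabouraud-grown yeasts. Compound is two-fold serially diluted, final DMSO ≤1%. Incubated at 35 °C in a moist, dark chamber and read visually at 48 h. MIC is the lowest concentration giving total growth inhibition.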

Trichophyton rubrum = experiment: Antifungal activity against Trichophyton rubrum C 113 after 48 hrs; assay type: functional; details: C 113, 48 h
Method in brief: (§2)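 Dermatophytes were tested by CLSI M38-A microdilution in MOPS-buffered RPMI 1640 at pH 7.0. Inoculum is 10³ CFU/mL, with two-fold serial compound dilutions and final DMSO ≤1%. Trays are kept at 28–30 °C in a moist, dark chamber. MIC is the lowest concentration with total growth inhibition, read visually when control growth allows.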

Candida albicans = experiment: Antifungal activity against Candida albicans ATCC 10231 after 48 hrs; assay type: functional; details: ATCC 10231, 48 h; method in brief: as §1
Aspergillus flavus = experiment: Antifungal activity against Aspergillus flavus ATCC 9170 after 48 hrs; assay type: functional; details: ATCC 9170, 48 h
Method in brief: (§3)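 Aspergillus spp. were tested by CLSI M38-A broth microdilution in RPMI 1640 with MOPS at pH 7.0. Spore inoculum is 10³ CFU/mL, with two-fold compound dilutions and final DMSO ≤1%. Incubated at 35 °C in a moist, dark chamber. MIC is read visually as total growth inhibition, at a time set by growth of the control fungus.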

Nannizzia gypsea = experiment: Antifungal activity against Microsporum gypseum C 115 after 48 hrs; assay type: functional; details: C 115, 48 h; method in brief: as §2
Trypanosoma cruzi [2] = experiment: Antitrypanosomal activity against Trypanosoma cruzi Tulahuen 2; assay type: functional; details: read-out: ID50 (the source's name)
Method in brief: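 Epimastigotes were grown at 28 °C in BHI-tryptose with 5% FBS. Stationary-phase parasites are inoculated at 8 × 10⁶ cells/mL into medium containing increasing drug concentrations from DMSO stock (final DMSO ≤0.4%; vehicle control). Growth is followed by A600. ID50 is the concentration that halves the day-5 absorbance ratio relative to control.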

Aspergillus niger = experiment: Antifungal activity against Aspergillus niger ATCC 9029 after 48 hrs; assay type: functional; details: ATCC 9029, 48 h; method in brief: as §3
[3] = test system: Trichophyton mentagrophytes; experiment: Antifungal activity against Trichophyton mentagrophytes ATCC 9972 after 48 hrs; assay type: functional; details: ATCC 9972, 48 h; method in brief: as §2
Saccharomyces cerevisiae = experiment: Antifungal activity against Saccharomyces cerevisiae ATCC 9763 after 48 hrs; assay type: functional; details: ATCC 9763, 48 h; method in brief: as §1
Aspergillus fumigatus = experiment: Antifungal activity against Aspergillus fumigatus ATCC 26934 after 48 hrs; assay type: functional; details: ATCC 26934, 48 h; method in brief: as §3
[4] = Selectivity index, ratio of ID50 for mouse J774 cells to ID50 for Trypanosoma cruzi Tulahuen 2; assay type: toxicity, cell-based; details: J774 cells versus Trypanosoma cruzi Tulahuen 2
Method in brief: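 Selectivity index is the ID50 in J-774 macrophages (48 h MTT) divided by the ID50 against Tulahuen 2 epimastigotes (day-5 A600 growth).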

[5] = Cytotoxicity against mouse J774 cells after 48 hrs by MTT assay; assay type: cell-based; details: read-out: ID50
Method in brief: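 J-774 macrophages were seeded at 1 × 10⁵ cells/well in RPMI 1640 with 20% heat-inactivated FCS and left to attach for 48 h at 37 °C in 5% CO₂. Cells were then exposed to compounds for 48 h. MTT was added at 0.4 mg/mL final, formazan was dissolved in DMSO, and A595 was read. ID50 is the concentration cutting control absorbance by 50%, averaged over three experiments.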

Cryptococcus neoformans = experiment: Antifungal activity against Cryptococcus neoformans ATCC 32264 after 48 hrs; assay type: functional; details: Cryptococcus neoformans, ATCC 32264, 48 h; for MIC: read-out: MIC; method in brief: as §1

Structure (SMILES) | inhibition at 25 µM (Trypanosoma cruzi [1]) [%] | MIC (Candida tropicalis) [µg/mL] | MIC (Trichophyton rubrum) [µg/mL] | MIC (Candida albicans) [µg/mL] | MIC (Aspergillus flavus) [µg/mL] | MIC (Nannizzia gypsea) [µg/mL] | IC50 (Trypanosoma cruzi [2]) [µM] | MIC (Aspergillus niger) [µg/mL] | MIC [3] [µg/mL] | MIC (Saccharomyces cerevisiae) [µg/mL] | MIC (Aspergillus fumigatus) [µg/mL] | selectivity ratio [4] | CC50 at 48 h [5] [µM] | other results
O=[N+]([O-])c1ccc2c(c1)c(OCc1ccccc1)nn2CCOCCN(CCC/C=C/c1ccccc1)CCOCCn1nc(OCc2ccccc2)c2cc([N+](=O)[O-])ccc21 | 0 |  |  |  |  |  |  |  |  |  |  |  |  | 
Cc1c(C(=O)Nc2ccccc2)[n+]([O-])c2cc(CN3CCN(C/C=C/c4ccccc4)CC3)ccc2[n+]1[O-] |  | > 250 | 125 (≈ 245 µM) | > 250 | > 250 | 125 (≈ 245 µM) | 25.4 | > 250 | 125 (≈ 245 µM) | > 250 | > 250 |  |  | MFC (Trichophyton rubrum): > 250 µg/mL; MFC (Nannizzia gypsea): > 250 µg/mL; MFC [3]: > 250 µg/mL
C=CCNC(=S)N/N=C/c1ccc2c(c1)[n+]([O-])c(C(=O)OCC)c(-c1ccccc1)[n+]2[O-] |  |  |  |  |  |  | 7.5 |  |  |  |  | > 33.3 | > 400 | 
C=CCNC(=S)N/N=C/c1ccc2c(c1)=[N+]([O-])C(C)(C)[N+]=2[O-] |  | > 250 | 250 (≈ 783 µM) | > 250 | > 250 | 250 (≈ 783 µM) | 7.2 | > 250 | 250 (≈ 783 µM) | > 250 | > 250 | 14.4 | 104 | MIC (Cryptococcus neoformans): > 250 µg/mL; MFC (Trichophyton rubrum): 250 µg/mL (≈ 783 µM); MFC (Nannizzia gypsea): 250 µg/mL (≈ 783 µM); MFC [3]: 250 µg/mL (≈ 783 µM)
CN(C/C=C/c1ccccc1)Cc1ccc2c(c1)[n+]([O-])c(C#N)c(N)[n+]2[O-] | 0 |  |  |  |  |  |  |  |  |  |  |  |  | 
N#Cc1c(N)[n+]([O-])c2ccc(CN3CCN(C/C=C/c4ccccc4)CC3)cc2[n+]1[O-] | 0 |  |  |  |  |  |  |  |  |  |  |  |  | 
CN(C/C=C/c1ccccc1)CCCCCn1nc(OCc2ccccc2)c2cc([N+](=O)[O-])ccc21 |  |  |  |  |  |  | 7.8 |  |  |  |  | < 12.8 | < 100 | 
CCOC(=O)c1c(-c2ccccc2)[n+]([O-])c2ccc(CN3CCN(C/C=C/c4ccccc4)CC3)cc2[n+]1[O-] |  | 250 (≈ 477 µM) | 125 (≈ 238 µM) | 250 (≈ 477 µM) | > 250 | 250 (≈ 477 µM) | 9.5 | > 250 | 125 (≈ 238 µM) | 125 (≈ 238 µM) | > 250 | < 10.5 | < 100 | MFC (Cryptococcus neoformans): 250 µg/mL (≈ 477 µM); MIC (Cryptococcus neoformans): 125 µg/mL (≈ 238 µM); MFC (Candida tropicalis): > 250 µg/mL; MFC (Trichophyton rubrum): 250 µg/mL (≈ 477 µM); MFC (Candida albicans): > 250 µg/mL; MFC (Nannizzia gypsea): > 250 µg/mL; MFC [3]: 250 µg/mL (≈ 477 µM); MFC (Saccharomyces cerevisiae): 250 µg/mL (≈ 477 µM)
N#Cc1c2ccccc2[n+]([O-])n1CC/C=C\c1ccc(Cl)cc1 | 20 |  |  |  |  |  |  |  |  |  |  |  |  | 
[O-][n+]1onc2ccc(CN3CCN(C/C=C/c4ccccc4)CC3)cc21 | 14 |  |  |  |  |  |  |  |  |  |  |  |  | 
CN(C/C=C/c1ccccc1)Cc1ccc2c(c1)=[N+]([O-])C(C)(C)[N+]=2[O-] |  |  |  |  |  |  | 22.7 |  |  |  |  | > 17.6 | > 400 | 
Cc1c(C(=O)Nc2ccccc2)[n+]([O-])c2cc(CN(C)C/C=C/c3ccccc3)ccc2[n+]1[O-] | 34 |  |  |  |  |  |  |  |  |  |  |  |  | 
COc1nn(CCOCCN(C)C/C=C/c2ccccc2)c2ccc([N+](=O)[O-])cc12 |  |  |  |  |  |  | 23.1 |  |  |  |  | < 4.3 | < 100 | 
CN(C/C=C/c1ccccc1)CCOCCn1nc(OCc2ccccc2)c2cc([N+](=O)[O-])ccc21 |  |  |  |  |  |  | 10 |  |  |  |  | < 10 | < 100 | 
CC1(C)[N+]([O-])=c2ccc(CN3CCN(C/C=C/c4ccccc4)CC3)cc2=[N+]1[O-] |  |  |  |  |  |  | 25 |  |  |  |  | 4.4 | 109 | 
O=[N+]([O-])c1ccc2c(c1)c(OCc1ccccc1)nn2CCOCCNCCC/C=C/c1ccccc1 |  |  |  |  |  |  | 4.5 |  |  |  |  | < 22.2 | < 100 | 
C=CCNC(=S)N/N=C/c1ccc2c(c1)[n+]([O-])c(C(=O)Nc1ccccc1)c(-c1ccccc1)[n+]2[O-] | 18 |  |  |  |  |  |  |  |  |  |  |  |  | 
O=[N+]([O-])c1ccc2c(c1)c(OCc1ccccc1)nn2CCOCCN1CCN(C/C=C/c2ccccc2)CC1 |  | > 250 | 125 (≈ 231 µM) | > 250 | > 250 | 125 (≈ 231 µM) | 6.5 | > 250 | 125 (≈ 231 µM) | > 250 | > 250 | < 15.4 | < 100 | MIC (Cryptococcus neoformans): > 250 µg/mL; MFC (Trichophyton rubrum): > 250 µg/mL; MFC (Nannizzia gypsea): > 250 µg/mL; MFC [3]: > 250 µg/mL
N#Cc1c2ccccc2[n+]([O-])n1CC/C=C\c1ccccc1 | 30 |  |  |  |  |  |  |  |  |  |  |  |  | 
C[C@@H]1[C@H](O)[C@@H](C)/C=C/C=C/C=C/C=C/C=C/C=C/C=C/[C@H](O[C@@H]2O[C@H](C)[C@@H](O)[C@H](N)[C@@H]2O)C[C@@H]2O[C@](O)(C[C@@H](O)C[C@@H](O)[C@H](O)CC[C@@H](O)C[C@@H](O)CC(=O)O[C@H]1C)C[C@H](O)[C@H]2C(=O)O [AMPHOTERICIN B] |  | 1.56 (≈ 1.69 µM) | 0.075 (≈ 0.0812 µM) | 0.78 (≈ 0.844 µM) | 0.5 (≈ 0.541 µM) | 0.125 (≈ 0.135 µM) |  | 0.5 (≈ 0.541 µM) | 0.075 (≈ 0.0812 µM) | 0.5 (≈ 0.541 µM) | 0.5 (≈ 0.541 µM) |  |  | MIC (Cryptococcus neoformans): 0.25 µg/mL (≈ 0.271 µM)
CC(=O)N1CCN(c2ccc(OCC3COC(Cn4ccnc4)(c4ccc(Cl)cc4Cl)O3)cc2)CC1 (centres undefined) [KETOCONAZOLE] |  | 0.5 (≈ 0.941 µM) | 0.025 (≈ 0.047 µM) | 0.5 (≈ 0.941 µM) | 0.5 (≈ 0.941 µM) | 0.05 (≈ 0.0941 µM) |  | 0.25 (≈ 0.47 µM) | 0.025 (≈ 0.047 µM) | 0.5 (≈ 0.941 µM) | 0.125 (≈ 0.235 µM) | 19.9 | 339 | MIC (Cryptococcus neoformans): 0.25 µg/mL (≈ 0.47 µM)
CC1CS(=O)(=O)CCN1/N=C/c1ccc([N+](=O)[O-])o1 (centres undefined) [NIFURTIMOX] |  |  |  |  |  |  |  |  |  |  |  | > 33.3 |  | 
CN(C/C=C/C#CC(C)(C)C)Cc1cccc2ccccc12 [TERBINAFINE] |  | 1.56 (≈ 5.35 µM) | 0.01 (≈ 0.0343 µM) | 1.56 (≈ 5.35 µM) | 0.78 (≈ 2.68 µM) | 0.04 (≈ 0.137 µM) |  | 1.56 (≈ 5.35 µM) | 0.025 (≈ 0.0858 µM) | 3.12 (≈ 10.7 µM) | 0.78 (≈ 2.68 µM) | < 10 | < 100 | MIC (Cryptococcus neoformans): 0.39 µg/mL (≈ 1.34 µM)

From ChEMBL document CHEMBL1165856, “Naftifine-analogues as anti-Trypanosoma cruzi agents” (Eur J Med Chem, 2010)
